Yeast growth inh – growth inhibitors of yeast BB579 in restrictive medium, primary screen, yeast lifespan-shortening project, S. cerevisiae; AID 804, 2007; OD615, 48 h; inhibition, % at 10 µM; 0.51% of 140,000 active;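 active = inhibition above a set limit, 3 SD over the mean compound inhibition, cut at about 44% in these data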
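System: DeaD yeast strain BB579; buffer or medium: CSMM-D dextrose restrictive medium; technique: OD at 615 nm; schedule: 4 h cell preincubation, 48 h compound exposure, 30 °C humidified; doses: single 10 µM dose; controls: amphotericin B 10 µg/mL, positive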
RAM network inh – inhibitors of the yeast RAM network, primary screen, dse1pr::URA3 reporter, 5-FOA selection; S. cerevisiae dse1pr::URA3 reporter, 5-FOA growth OD615, 2 d; analog-sensitive cbk1-as2 kinase mutant strain; inhibition, % at 50 µM; 1.8% of 190,000 active; AID 868, 2007;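 active = inhibition above a set limit, 3 SD over mean compound inhibition, cut at about 8.4% in these data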;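 note: inhibition rescues growth on 5-FOA so higher OD means more RAM inhibition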
INS promoter inh – inhibitors of insulin promoter-driven GFP, primary screen, imaging, TRM-6 cells, eGFP reporter, cell count; reporter expression induced with tamoxifen; inhibition, % at 2 µM; 0.9% of 130,000 active;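 active = inhibition above the mean plus 3 SD, with well images judged a real hit on visual review, cut at about 60% in these data, passing the limit was not always enough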
Yeast lifespan up – compounds extending yeast replicative lifespan, primary screen, S. cerevisiae, OD615. S. cerevisiae growth with nicotinamide; deaD strain in restrictive glucose medium. inhibition of the nicotinamide effect, % at 10 µM. 0.68% of 130,000 active;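 active = inhibition above a set limit, placed 3 SD over the median of all compounds, cut at about 26% in these data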
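assay system = DeaD-strain S. cerevisiae | buffer or medium = restrictive glucose medium | reagent = 1.5 mM nicotinamide | compound = 10 µM single point, 0.25% DMSO | incubation = 48 h compound exposure at 30 °C, humidified | signal = OD615 measurement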
Insulin prom up – insulin promoter activators in MIN6 cells, imaging, high-content screening, mouse beta cells. MIN6 insulin promoter-GFP reporter; hits give high values. z-score at 5 µM. 0.3% of 190,000 active;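 active = z-score above 3 at 5 µM with at least 500 cells counted in the well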
A number is an active result; n = inactive; u = inconclusive; x = no result shown. Only some compounds are listed: those with a hit (about 3.1% of all), similar ones and a draw of the others.

SMILES	Yeast growth inh	RAM network inh	INS promoter inh	Yeast lifespan up	Insulin prom up
O=C(O)C1CC=CCC1C(=O)c1ccccc1 (configuration not stated)	n	n	66	n	n
Cc1cccc(N2CCN(C(=S)c3ccc(-c4ccccc4[N+](=O)[O-])o3)CC2)c1	n	11	n	n	n
CCOC(=O)c1c(N)sc(C(O)(C(F)(F)F)C(F)(F)F)c1-c1ccc(Cl)cc1	52	n	n	n	n
CCOCCCNC(=O)C(NC(=O)Cc1c[nH]c2ccccc12)c1ccccc1 (configuration not stated)	x	n	x	x	n
CCSc1nnc(NC(=O)c2ccccn2)s1	97	n	n	n	n
CCc1cccc(C)c1NC(=O)C1CN(S(=O)(=O)c2ccccc2)CCN1S(=O)(=O)c1ccccc1 (configuration not stated)	n	n	n	n	n
COc1ccc(CCNC(=O)Cn2c(=O)n(-c3ccc(F)cc3)c(=O)c3sccc32)cc1OC	x	n	n	x	n
COc1ccc(NC(=O)c2ccc(-c3ccccc3Cl)o2)cc1	n	8.7	n	n	n
Cc1nnc(SCc2ccc(F)cc2)s1	n	n	n	n	n
CCc1nnc(NC(=O)CN2CCN(c3ccc(Cl)cc3)CC2)s1	x	x	n	x	x
O=C(Nc1cc(SCC(O)CO)cc([N+](=O)[O-])c1)c1ccc(-n2cnnn2)cc1 (configuration not stated)	x	n	n	x	n
N/C(=N\OC(=O)c1ccc(Cl)cc1Cl)c1ccc(Cl)cc1	n	n	n	n	n
O=c1c(C(c2ccccc2)c2c(O)sc3ccccc3c2=O)c(O)sc2ccccc12	n	x	80	26	x
CCN(CC(=O)Nc1ccccc1OC)CC(=O)Nc1c(Cl)ccc(C)c1Cl	x	n	n	x	x
Cc1cc(C(=O)CCl)c(C)n1CCc1ccc(F)cc1	x	n	100	x	n
CCOC(=O)C1CCN(C(=O)c2cc(C(C)(C)C)nn2Cc2ccccc2)CC1	x	x	x	x	n
CC1=[N+](C)N(c2ccccc2)C(=O)C1N=Cc1c(Cl)cccc1Cl (configuration not stated)	n	n	x	34.9	n
Cc1ccc(NC(=O)CN2CCN(CCN=CC3=C(O)CC(c4ccccc4)CC3=O)CC2)cc1 (configuration not stated)	n	n	n	60	n
COc1ccc(C(=O)COc2ccccc2C#N)cc1	x	x	x	x	n
NC(=O)/C(=C/c1cccnc1)NC(=O)c1ccccc1	x	x	x	x	n
O=C(NCCCN1CCN(c2ccccc2F)CC1)Nc1ccc(F)cc1	n	n	n	n	n
CCCc1nc2ccccc2[nH]1	n	n	80	n	x
CSc1nnc(-c2sccc2-n2cccc2)o1	x	n	n	x	n
C=CCN(CC=C)c1ccc(N2C(=O)C3CCCCC3C2=O)cc1[N+](=O)[O-] (configuration not stated)	x	9.0	x	x	n
N/C(Cc1ccc(Cl)c(Cl)c1)=N\OC(=O)c1cccs1	66	n	n	n	n
SMILES	Yeast growth inh	RAM network inh	INS promoter inh	Yeast lifespan up	Insulin prom up
COc1ccc(-n2c(COc3ccc(Cl)cc3)nnc2SCc2ccc(C#N)cc2)cc1	n	n	n	n	n
CN(C)c1ccc(/C=C/c2ccc3ccccc3[n+]2C)cc1	66	n	x	n	u
CC(C)c1cc(N2CCN(C(=O)c3ccco3)CC2)n2c(nc3ccccc32)c1C#N	n	n	x	n	n
O=[N+]([O-])c1cccc(N/N=C/c2cc([N+](=O)[O-])ccc2O)c1	x	n	x	x	n
O=S(=O)(c1ccc2c(c1)nc1n2CCC1)N1CCOCC1	n	n	n	n	n
CC(=O)N1C(=O)/C(=C2\SC(=S)N(NS(=O)(=O)c3ccc(C)cc3)C2=O)c2ccccc21	x	11	x	x	n
CCOC(=O)N1CCC(NC(=O)c2cc(S(=O)(=O)N3CCCC3)cn2C)CC1	n	n	n	n	n
c1ccc(Oc2cc(-c3ccccc3)nc(-c3ccccc3)n2)cc1	n	10.0	n	n	n
NNC(=O)c1ccc(Cn2cccn2)o1	x	x	x	x	n
O=C(CSc1nnc(-c2c[nH]c3ccccc23)o1)N(Cc1ccccc1)c1ccc(F)cc1	n	n	n	n	x
